# High-throughput results (PubChem)
# M4 PAM: CHRM4 positive allosteric modulation; activation, % at 3 µM; P08173; AID 624126; 0.4% of 360,000 active; CHO-K1 hM4/Gqi5, Fluo-8 calcium fluorescence, ACh EC20; 0% = ACh EC20, 100% = maximal ACh;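 active = activation above its plate's cutoff, the mean activation of sample wells plus 3 SD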
# Target sequence (P08173 whole entry, looked up): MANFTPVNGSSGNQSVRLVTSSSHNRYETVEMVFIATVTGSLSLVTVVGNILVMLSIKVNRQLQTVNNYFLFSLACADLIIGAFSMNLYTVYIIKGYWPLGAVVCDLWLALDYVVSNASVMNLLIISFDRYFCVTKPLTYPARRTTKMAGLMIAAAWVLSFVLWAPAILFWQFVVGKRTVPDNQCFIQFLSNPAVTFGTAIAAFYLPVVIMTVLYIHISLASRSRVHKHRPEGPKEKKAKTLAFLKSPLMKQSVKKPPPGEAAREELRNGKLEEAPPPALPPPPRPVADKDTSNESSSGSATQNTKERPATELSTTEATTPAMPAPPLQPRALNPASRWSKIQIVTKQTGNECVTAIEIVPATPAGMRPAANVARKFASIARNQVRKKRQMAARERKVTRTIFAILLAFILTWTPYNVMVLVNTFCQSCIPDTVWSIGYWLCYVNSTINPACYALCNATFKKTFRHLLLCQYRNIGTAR
# CHRM4 agonist: CHRM4 agonism in calcium assay. P08173. CHO-K1 hM4/Gqi5, Fluo-8 calcium fluorescence; vehicle 0%, full acetylcholine response 100%. activation, % at 3 µM. 0.14% of 360,000 active;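 active = activation above the run mean over all test wells plus 3 SD, cut at about 32% in these data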;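 also: peak over basal fluorescence ratio per well then scaled between controls; 0% = DMSO wells and 100% = acetylcholine at EC100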
# CHRM5 PAM: potentiates acetylcholine response at human M5 receptor; P08912; CHO-K1 hM5, Fluo-8 calcium, ACh EC20 PAM; 0% = ACh EC20, 100% = ACh EC100; activation, % at 3 µM; 0.3% of 360,000 active; AID 624038;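 active = activation above the run cutoff, the mean activation of all test compounds plus 3 SD, cut at about 18% in these data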
#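 Assay system: CHO-K1 hM5 cells. Also added: acetylcholine at EC20 concentration, added after compound. Dosing: 3 µM, single dose. Times: compound preincubation 140 s before EC20 acetylcholine addition. Signal: Fluo-8 calcium fluorescence. Measure: % activation relative to EC20 and EC100 ACh responses. Repeats: singlicate, one well per test compound.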
# CHRM5 antagonist: CHRM5 antagonism in calcium assay; AID 624040; CHO-hM5 cells, Fluo-8 calcium fluorescence, ACh EC80; inhibition, % at 3 µM; 0.59% of 360,000 active;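 active = inhibition above a per-plate cutoff, the mean of that plate's test compounds plus 3 SD, cut at about 27% in these data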;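 also: 0% = acetylcholine EC80 with DMSO and 100% = DMSO without agonist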
# CHRM5 agonist: CHRM5 agonism in calcium assay. P08912. CHO-K1 hM5 cells, Fluo-8 calcium fluorescence; 0% DMSO wells, 100% maximal acetylcholine response. activation, % at 3 µM. 0.19% of 360,000 active. AID 624037;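 active = activation above the run's mean over test compounds plus 3 SD, cut at about 23% in these data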;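 also: signal is peak over basal fluorescence ratio across the kinetic read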
# M4 antag: CHRM4 antagonism in calcium assay | 0.73% of 360,000 active | P08173 | AID 624125 | inhibition, % at 3 µM | CHO-hM4 cells, ACh EC80, Fluo-8 calcium fluorescence;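 active = inhibition above its plate's cutoff, the mean inhibition of sample wells plus 3 SD, cut at about 27% in these data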;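 also: 0% = acetylcholine EC80 with DMSO and 100% = DMSO without agonist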
# * marks the source's active call; other numbers are inactive results; ! = not confirmed by another sample. Sampled rows, rich in hits. Any-hit rate of the full collection: about 1.9%.
SMILES,M4 PAM,CHRM4 agonist,CHRM5 PAM,CHRM5 antagonist,CHRM5 agonist,M4 antag
C[N+](C)(C)CCOC(=O)CBr,0.4,0.8,-15.1,-1.0,36.6*,-8.5
OC(c1cccc(Cl)c1)(c1cccc(Cl)c1)C1CN2CCC1CC2 (stereo not given),-23.5,22.0,-21.7,99.4*,-5.1,94.2*
Cc1ccc(OC(=O)N(C)C[C@@H]2OCc3cnnn3CCCC(=O)N([C@H](C)CO)C[C@H]2C)cc1,2.6,1.6,-5.7,3.7,-0.5,-23.3
CC(=O)c1ccc(NC2=NCCCS2)cc1,-10.6,2.0,-8.4,30.8*,-5.5,11.2
O=C(c1cccc(Cl)c1)C1CCCN(Cc2cccc3cnccc23)C1 (stereo not given),-19.7,4.8,-20.5,16.6,-8.2,12.4
O=C(c1cccc2ccccc12)C1CCCN(C2CCC2)C1 (stereo not given),-14.3,1.2,-16.8,10.2,-9.4,10.2
Fc1ccc(C(OCCN2CCCC2)c2ccc(F)cc2)cc1,-34.7,7.0,-18.4,53.7*,-5.0,30.1*
OC(Cc1ccccc1)(c1ccccc1)C1CN2CCC1CC2 (stereo not given),-24.4,1.4,-20.3,90.3*,-8.1,84.9*
CC(C)[N+](C)(CCC(C(N)=O)(c1ccccc1)c1ccccc1)C(C)C,-18.0,-0.2,-18.4,98.7*,-1.4,99.7*
CCOC(=O)C1SC2(C(F)(F)F)CC1(O)c1c(C)cc(C)nc1O2 (stereo not given),45.3*,-2.0,14.1,-7.2,0.1,-15.6
C[C@]1(O)CCC2C3CC[C@H]4C[C@@H](OC(=O)[C@@H](N)CCCCN)CC[C@]4(C)C3CC[C@@]21C (stereo not given in full),-4.1,2.1,-6.2,7.8,-2.4,-8.4
C[CH2][Hg][S]c1ccccc1C(=O)O,33.4*,8.8,16.6,5.5,17.4,35.9*
CCOC(=O)CC(SP1(=S)OCC2(CC=CCC2)CO1)C(=O)OCC (stereo not given),-10.0,17.4,-39.9,10.6,2.5,8.9
COC(=O)C1=C(c2cccc(OCc3ccccc3)c2)C[C@@H]2CC[C@H]1N2C(=O)NCCc1ccc(F)cc1,-15.8,3.6,-19.7,4.2,-7.6,39.8*
Clc1ccc(OCC#CCN2CCCCCC2)cc1,-22.6,0.3,-30.3,35.3*,-14.8,33.4*
c1ccc(C(OCCN2CCN(c3ncccn3)CC2)c2ccccc2)cc1,-6.0,2.6,-21.0,22.9,-15.6,-4.1
O=C(Cc1ccccc1)N1CCN(Cc2cccc(Cl)c2)CC1,4.2,-0.1,-0.5,3.8,1.0,4.8
CC1(C)CC(=O)CC(C)(C)N1O,-2.6,0.0,0.8,-2.1,-0.6,-1.7
CC(Cc1ccccc1Sc1ccccc1O)N(C)C (stereo not given),-25.3,8.9,-21.5,99.5*,-2.9,81.7*
C[C@]12CC[C@@H](O)CC1=CC(=O)C1C2CC[C@]2(C)C(=O)[C@H](O)CC12 (stereo not given in full),4.5,2.0,0.1,-10.9,1.6,-18.8
O=C1NC(=O)C(=Cc2ccc(-c3ccc(Cl)cc3)o2)C(=O)N1,16.8,1.4,21.7*,-11.8,-1.9,-4.2
N#Cc1ccc(NC(=S)N2Cc3ccccc3-n3nncc3C2)cc1,-0.1,3.6,-3.3,-0.2,2.6,-4.3
Fc1ccc(C(OCCN2CCN(CCCc3ccccc3)CC2)c2ccc(F)cc2)cc1,-15.1,4.8,-17.2,7.6,-0.6,19.6
CC(=O)Nc1ccc(OC(=O)N2CCCCC2)cc1,7.5,0.1,0.9,-3.6,-2.4,-0.6
CN1[C@@H]2CC[C@H]1CC(OC1c3ccccc3CCc3ccccc31)C2 (stereo not given in full),-18.8,6.3,-18.7,99.3*,-0.8,99.8*
SMILES,M4 PAM,CHRM4 agonist,CHRM5 PAM,CHRM5 antagonist,CHRM5 agonist,M4 antag
C[C@@H]1O[C@@H](O[C@H]2C[C@@H](O)[C@]3(CO)[C@H]4[C@H](O)C[C@]5(C)[C@@H](C6COC(=O)C6)CC[C@]5(O)[C@@H]4CC[C@]3(O)C2)[C@H](O)[C@H](O)[C@H]1O (stereo not given in full),-15.0,0.9,-6.8,-5.1,0.3,34.1*
CC(=O)c1cn(Cc2ccc(C#N)cc2)c2ccccc12,-1.6,3.2,-15.8,42.0*,-1.7,-9.3
O=C1C2CCCN2C(c2cccnc2)N1c1ccc(Cl)cc1 (stereo not given),29.7*,0.5,3.2,-7.1,-2.4,0.5
Cc1cc(C)c(-n2c(O)c(/C=N/N3CCCCC3c3cccnc3)c(=O)[nH]c2=O)c(C)c1 (stereo not given),-2.6,0.9,4.1,-4.6,-3.1,-9.0
CN1C2CCC1CC(OC(=O)c1ccc(Cl)cc1)C2 (stereo not given),-11.3,2.1,-14.8,31.8*,-11.7,21.3
COC(=O)C1=C(c2ccc(OC)c(OC)c2)C[C@@H]2CC[C@H]1N2C(=O)NC1Cc2ccccc2C1,4.7,-0.7,7.8,5.3,-6.0,-9.4
O=C(c1cccs1)c1cn(Cc2ccccc2Cl)c2ccccc12,22.2,-1.1,21.2*,-6.9,-1.9,-1.2
CC(=O)N1CCC(N2CCCC(C(=O)c3cccc(Cl)c3)C2)CC1 (stereo not given),-21.5,0.6,-16.2,17.6,-10.5,26.6*
CCN1CCN(Cc2cc(Br)cc(OC)c2O)CC1,-26.2,2.4,-19.0,2.2,-12.7,39.2*
O=C(Nc1ccc(Cl)cc1)OC1CN2CCC1CC2 (stereo not given),-33.8,20.6,-29.8,31.2*,-12.5,16.6
CCN(CC)c1ccc(/C=C/[N+](=O)[O-])cc1,-28.0,71.2*,-30.6,90.2*,96.2*,28.6*
COc1ccc(CN2C(=O)NC(=O)/C(=C/c3ccoc3)C2=O)cc1,-5.2,16.1,-4.4,1.6,28.6*,-8.2
CN1C(=O)C(=Cc2ccc(OCCN(C)c3ccccn3)cc2)C(=O)N(C)C1=O,11.0,1.5,8.1,1.7,-6.0,-14.0
O=C(N/N=C/C1C(=O)NC(=S)N(c2ccccc2)C1=O)c1cc(Br)c(O)c(Br)c1 (stereo not given),-12.0,7.1,-18.9,30.4*,1.3,9.2
COc1ccccc1N1C(=O)NC(=O)C(CCc2ccncc2)(CCc2ccncc2)C1=O,10.9,-0.1,27.6*,4.4,2.6,-15.2
CC(C)(C)N1Cc2ccccc2C1=N,-2.2,1.0,30.9*,-4.0,-13.0,-4.9
COc1ccc(CCN)cc1OC,-6.6,-0.2,-4.1,5.2,0.8,7.9
